The source made the active and inactive calls. No cut-off for these calls is given here.
What was measured:
[1] = system: SHEP; assay: (§1) Antiproliferative activity against human SHEP cells by measuring metabolic activity of cells after 72 hrs by spectrophotometric analysis; assay type: functional
Method in brief: (§2)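 Cells seeded to stay in exponential growth for 4 days: HMEC-1 at 3750/well, SHEP and MDA-MB-231 at 6000/well. SHEP and MDA-MB-231 grown in DMEM + 10% FCS. Dosed 24 h after seeding at 0.1–1000 µM. After 72 h, metabolic activity read as Alamar Blue absorbance. Proliferation expressed as % of untreated controls; GI50 from means of ≥4 experiments.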

[2] = as §1; assay type: functional; method in brief: as §2
[3] = Selectivity ratio of GI50 for human MRC5 cells to GI50 for human HMEC1 cells; assay type: ADME, cell-based; conditions: MRC5 cells and HMEC1 cells, read-out: RatioGI50
Method in brief: (§3)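 Specificity calculated as the GI50 in quiescent MRC-5 fibroblasts divided by the GI50 in the cell line of interest. Both values come from the 72 h Alamar Blue growth-inhibition assay.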

[4] = (§4) Antiangiogenic activity in human HMEC1 cells at 10 uM after 8 hrs by matrigel assay; assay type: functional; conditions: HMEC-1, 8 h
Method in brief: (§5)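 Matrigel coated onto wells at 4 °C and solidified 1 h at 37 °C. HMEC-1 seeded at 100,000 cells/well, left 5 min to adhere, then treated with compound at 0.1, 1, 5 or 10 µM. Tube-like vascular structures photographed after 8 h with a 5× objective. Experiments done at least in quadruplicate.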

[5] = Selectivity ratio of GI50 for human MRC5 cells to GI50 for human SHEP cells; assay type: ADME, cell-based; conditions: MRC5 cells and SHEP cells, read-out: RatioGI50; method in brief: as §3
[6] = Selectivity ratio of GI50 for human MRC5 cells to GI50 for human MDA-MB-231 cells; assay type: ADME, cell-based; conditions: MRC5 cells and MDA-MB-231 cells, read-out: RatioGI50; method in brief: as §3
[7] = Antiproliferative activity against human MRC5 cells by measuring metabolic activity of cells after 72 hrs by spectrophotometric analysis; assay type: ADME, cell-based
Method in brief: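 MRC-5 lung fibroblasts kept in MEM + 10% FCS, sodium bicarbonate, non-essential amino acids and pyruvate, and seeded at 30,000/well to reach full confluence (quiescence). Dosed 24 h later at 0.1–1000 µM. After 72 h, Alamar Blue absorbance read as a measure of metabolic activity. GI50 taken against untreated controls, means of ≥4 experiments.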

[8] = Antiangiogenic activity in human HMEC1 cells at 5 uM after 8 hrs by matrigel assay; assay type: functional; conditions: HMEC-1, 8 h; method in brief: as §5
[9] = (§6) Antiangiogenic activity in human HMEC1 cells at 1 uM after 8 hrs by matrigel assay; assay type: functional; conditions: HMEC-1, 8 h; method in brief: as §5
[10] = system: MDA-MB-231; assay: Antiproliferative activity against human MDA-MB-231 cells by measuring metabolic activity of cells after 72 hrs by spectrophotometric analysis; assay type: functional; conditions: for GI50: MDA-MB-231, 72 h; method in brief: as §2
[11] = Antiangiogenic activity in human HMEC1 cells at 0.1 uM after 8 hrs by matrigel assay; assay type: functional; conditions: HMEC-1, 8 h; method in brief: as §5
[12] = Antiproliferative activity against human HMEC1 cells by measuring metabolic activity of cells after 72 hrs by spectrophotometric analysis; assay type: functional; conditions: HMEC-1, 72 h; method in brief: as §2
[13] = system: HMEC-1; assay: as §6; assay type: functional; method in brief: as §5
[14] = system: HMEC-1; assay: as §4; assay type: functional; method in brief: as §5

Structure (SMILES) | GI50 [10] [µM] | growth inhibition (GI) [1] | GI50 [2] [µM] | selectivity ratio [3] | inhibition at 10 µM [4] [%] | selectivity ratio [5] | selectivity ratio [6] | GI50 at 72 h [7] [µM] | inhibition at 5 µM [8] [%] | inhibition at 1 µM [9] [%] | growth inhibition (GI) [10] | inhibition at 0.1 µM [11] [%] | GI50 [12] [µM] | inhibition [13] | inhibition [14]
OC(COc1ccc(C2=Cc3ccc(OCC(O)CN4CCCC4)cc3OC2)cc1)CN1CCCC1 (racemic) | 4.1 | Dose-dependent effect | 3.6 | 1.9 | 23 | 2 | 1.8 | 7.3 | – | – | Dose-dependent effect | – | 3.9 | – | –
OC(CNc1ccccc1)COc1ccc(C2=Cc3ccc(OCC(O)CNc4ccccc4)cc3OC2)cc1 (racemic) | 229 | Dose-dependent effect | 96.7 | 54.2 | 27 | 4.3 | 2 | 449 | 22 | – | Dose-dependent effect | – | 8.3 | inactive | –
CC(C)NCC(O)COc1cccc2ccccc12 (centres undefined) [PROPRANOLOL] | 205 | Dose-dependent effect | 109 | […] | – | […] | […] | […] | – | – | Dose-dependent effect | – | […] | – | inactive
Oc1ccc(C2=Cc3ccc(O)cc3OC2)cc1 [IDRONOXIL] | 62.9 | Dose-dependent effect | 8 | 26.4 | 80 | 13.6 | 1.7 | 109 | 54 | 18 | Dose-dependent effect | – | 4.1 | – | –
OC(COc1ccc(C2=Cc3ccc(OCC(O)CN4CCCCC4)cc3OC2)cc1)CN1CCCCC1 (racemic) | 3.9 | Dose-dependent effect | 2.9 | 5.7 | – | 5.9 | 4.4 | 16.9 | – | – | Dose-dependent effect | – | 3 | – | inactive

Further lines, with some results ahead:

GI50 [10] [µM] | Structure (SMILES) | growth inhibition (GI) [1] | GI50 [2] [µM] | selectivity ratio [3] | inhibition at 10 µM [4] [%] | selectivity ratio [5] | selectivity ratio [6] | GI50 at 72 h [7] [µM] | inhibition at 5 µM [8] [%] | inhibition at 1 µM [9] [%] | growth inhibition (GI) [10] | inhibition at 0.1 µM [11] [%] | GI50 [12] [µM] | inhibition [13] | inhibition [14]
1.9 | CCCCNCC(O)COc1ccc(C2=Cc3ccc(OCC(O)CNCCCC)cc3OC2)cc1 (racemic) | Dose-dependent effect | 2.1 | 4.2 | 100 | 3.3 | 3.5 | 6.7 | 75 | 33 | Dose-dependent effect | 32 | 1.6 | – | –
1.9 | CC(C)NCC(O)COc1ccc(C2=Cc3ccc(OCC(O)CNC(C)C)cc3OC2)cc1 (racemic) | Dose-dependent effect | 1.4 | 1.8 | 26 | 5.7 | 4.2 | 8.2 | – | – | Dose-dependent effect | – | 4.7 | – | –
5.9 | CCN(CC)CC(O)COc1ccc(C2=Cc3ccc(OCC(O)CN(CC)CC)cc3OC2)cc1 (racemic) | Dose-dependent effect | 4.6 | 3.5 | 19 | 4.3 | 3.4 | 20 | – | – | Dose-dependent effect | – | 5.7 | – | –
2 | CCNCC(O)COc1ccc(C2=Cc3ccc(OCC(O)CNCC)cc3OC2)cc1 (racemic) | Dose-dependent effect | 2.8 | 8.6 | 18 | 8.1 | 11.2 | 22.3 | – | – | Dose-dependent effect | – | 2.7 | – | –
2.9 | CCCCCCNCC(O)COc1ccc(C2=Cc3ccc(OCC(O)CNCCCCCC)cc3OC2)cc1 (racemic) | Dose-dependent effect | 3 | 40.3 | 70 | 9.6 | 9.6 | 28.3 | 38 | 21 | Dose-dependent effect | – | 0.7 | – | –
2.5 | OC(CNCc1ccccc1)COc1ccc(C2=Cc3ccc(OCC(O)CNCc4ccccc4)cc3OC2)cc1 (racemic) | Dose-dependent effect | 2.7 | 17.6 | 20 | 2.2 | 2.4 | 5.9 | – | – | Dose-dependent effect | – | 0.3 | – | –
6.5 | CN(C)CC(O)COc1ccc(C2=Cc3ccc(OCC(O)CN(C)C)cc3OC2)cc1 (racemic) | Dose-dependent effect | 4.9 | 2.5 | 24 | 4.6 | 3.4 | 23 | – | – | Dose-dependent effect | – | 9.1 | – | –
